In ChEMBL document CHEMBL2434944, “Novel acetamidothiazole derivatives: synthesis and in vitro anticancer evaluation” (Eur J Med Chem, 2013):

Columns and labels:
SF-539 = assay: Growth inhibition of human SF539 cells assessed as cell growth at 10^-5 M after 48 hrs by sulforhodamine B assay relative to control; assay type: functional; details: SF-539, 48 h, read-out: Activity
In short: (§1)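 NCI-60 single-dose screen at 10^-5 M. Cells grown in RPMI 1640 with 5% FBS and 2 mM L-glutamine, plated at 5,000–40,000 cells/well according to doubling time, and preincubated 24 h at 37°C, 5% CO2. Compound dissolved in DMSO and added. Exposure 48 h. Adherent cells fixed with cold TCA (10% final), suspension cells with 16% final TCA. Read-out is 0.4% SRB staining, dye solubilised in 10 mM Tris, absorbance at 515 nm. Percent growth is calculated against the time-zero plate and untreated control.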

Thymidylate synthase = Thymidylate synthase (Homo sapiens, UniProt P04818); assay: Inhibition of human thymidylate synthase
A549 = assay: Growth inhibition of human A549 cells assessed as cell growth at 10^-5 M after 48 hrs by sulforhodamine B assay relative to control; assay type: functional; details: A549, 48 h, read-out: Activity; in short: as §1
NCI-H23 = assay: Growth inhibition of human NCI-H23 cells assessed as cell growth at 10^-5 M after 48 hrs by sulforhodamine B assay relative to control; assay type: functional; details: NCI-H23, 48 h, read-out: Activity; in short: as §1
NCI-H322M = assay: Growth inhibition of human NCI-H322M cells assessed as cell growth at 10^-5 M after 48 hrs by sulforhodamine B assay relative to control; assay type: functional; details: read-out: Activity; in short: as §1
MCF7 = assay: Growth inhibition of human MCF7 cells assessed as cell growth at 10^-5 M after 48 hrs by sulforhodamine B assay relative to control; assay type: functional; details: MCF7, 48 h, read-out: Activity; in short: as §1
[1] = Growth inhibition of human NCI-ADR-RES cells assessed as cell growth at 10^-5 M after 48 hrs by sulforhodamine B assay relative to control; assay type: functional; details: read-out: Activity; in short: as §1
RXF 393 = assay: Growth inhibition of human RXF393 cells assessed as cell growth at 10^-5 M after 48 hrs by sulforhodamine B assay relative to control; assay type: functional; details: RXF 393, 48 h, read-out: Activity; in short: as §1
SR = assay: Growth inhibition of human SR cells assessed as cell growth at 10^-5 M after 48 hrs by sulforhodamine B assay relative to control; assay type: functional; details: read-out: Activity
In short: (§2)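 NCI-60 single-dose screen, 10^-5 M final. Cells grown in RPMI 1640 with 5% FBS and 2 mM L-glutamine, seeded at 5,000–40,000 cells/well by doubling time. Preincubated 24 h at 37°C, 5% CO2. Compound in DMSO, diluted in medium with gentamicin, then 48 h exposure. Fixed with cold TCA, SRB stained, A515 read. Percent growth vs untreated control, time-zero plate corrected.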

786-0 = assay: Growth inhibition of human 786-0 cells assessed as cell growth at 10^-5 M after 48 hrs by sulforhodamine B assay relative to control; assay type: functional; details: 786-0, 48 h, read-out: Activity; in short: as §1
COLO 205 = assay: Growth inhibition of human COLO205 cells assessed as cell growth at 10^-5 M after 48 hrs by sulforhodamine B assay relative to control; assay type: functional; details: COLO 205, 48 h, read-out: Activity; in short: as §1
PC-3 = assay: Growth inhibition of human PC3 cells assessed as cell growth at 10^-5 M after 48 hrs by sulforhodamine B assay relative to control; assay type: functional; details: PC-3, 48 h, read-out: Activity; in short: as §1
OVCAR-3 = assay: Growth inhibition of human OVCAR3 cells assessed as cell growth at 10^-5 M after 48 hrs by sulforhodamine B assay relative to control; assay type: functional; details: OVCAR-3, 48 h, read-out: Activity; in short: as §1
HOP-62 = assay: Growth inhibition of human HOP62 cells assessed as cell growth at 10^-5 M after 48 hrs by sulforhodamine B assay relative to control; assay type: functional; details: HOP-62, 48 h, read-out: Activity; in short: as §1
MDA-MB-468 = assay: Growth inhibition of human MDA-MB-468 cells assessed as cell growth at 10^-5 M after 48 hrs by sulforhodamine B assay relative to control; assay type: functional; details: MDA-MB-468, 48 h, read-out: Activity; in short: as §1
SK-OV-3 = assay: Growth inhibition of human SKOV3 cells assessed as cell growth at 10^-5 M after 48 hrs by sulforhodamine B assay relative to control; assay type: functional; details: SK-OV-3, 48 h, read-out: Activity; in short: as §1
SK-MEL-5 = assay: Growth inhibition of human SK-MEL-5 cells assessed as cell growth at 10^-5 M after 48 hrs by sulforhodamine B assay relative to control; assay type: functional; details: SK-MEL-5, 48 h, read-out: Activity; in short: as §1
NCI-H460 = assay: Growth inhibition of human NCI-H460 cells assessed as cell growth at 10^-5 M after 48 hrs by sulforhodamine B assay relative to control; assay type: functional; details: NCI-H460, 48 h, read-out: Activity; in short: as §1
MOLT-4 = assay: Growth inhibition of human MOLT4 cells assessed as cell growth at 10^-5 M after 48 hrs by sulforhodamine B assay relative to control; assay type: functional; details: MOLT-4, 48 h, read-out: Activity; in short: as §1
SN12C = assay: Growth inhibition of human SN12C cells assessed as cell growth at 10^-5 M after 48 hrs by sulforhodamine B assay relative to control; assay type: functional; details: read-out: Activity; in short: as §1
CCRF-CEM = assay: Growth inhibition of human CCRF-CEM cells assessed as cell growth at 10^-5 M after 48 hrs by sulforhodamine B assay relative to control; assay type: functional; details: read-out: Activity; in short: as §1
ACHN = assay: Growth inhibition of human ACHN cells assessed as cell growth at 10^-5 M after 48 hrs by sulforhodamine B assay relative to control; assay type: functional; details: read-out: Activity; in short: as §1
[2] = Growth inhibition of human HCC2998 cells assessed as cell growth at 10^-5 M after 48 hrs by sulforhodamine B assay relative to control; assay type: functional; details: HCC 2998, 48 h, read-out: Activity; in short: as §1
UO-31 = assay: Growth inhibition of human UO31 cells assessed as cell growth at 10^-5 M after 48 hrs by sulforhodamine B assay relative to control; assay type: functional; details: UO-31, 48 h, read-out: Activity; in short: as §2
SNB-75 = assay: Growth inhibition of human SNB75 cells assessed as cell growth at 10^-5 M after 48 hrs by sulforhodamine B assay relative to control; assay type: functional; details: SNB-75, 48 h, read-out: Activity; in short: as §1
A498 = assay: Growth inhibition of human A498 cells assessed as cell growth at 10^-5 M after 48 hrs by sulforhodamine B assay relative to control; assay type: functional; details: A498, 48 h, read-out: Activity; in short: as §1
Malme-3M = assay: Growth inhibition of human MALME-3M cells assessed as cell growth at 10^-5 M after 48 hrs by sulforhodamine B assay relative to control; assay type: functional; details: read-out: Activity; in short: as §1
IGROV-1 = assay: Growth inhibition of human IGROV1 cells assessed as cell growth at 10^-5 M after 48 hrs by sulforhodamine B assay relative to control; assay type: functional; details: IGROV-1, 48 h, read-out: Activity; in short: as §1
[3] = molecular target: Epidermal growth factor receptor (Homo sapiens, UniProt P00533); assay: Inhibition of human EGFR
Sequence of Epidermal growth factor receptor (P00533 whole entry): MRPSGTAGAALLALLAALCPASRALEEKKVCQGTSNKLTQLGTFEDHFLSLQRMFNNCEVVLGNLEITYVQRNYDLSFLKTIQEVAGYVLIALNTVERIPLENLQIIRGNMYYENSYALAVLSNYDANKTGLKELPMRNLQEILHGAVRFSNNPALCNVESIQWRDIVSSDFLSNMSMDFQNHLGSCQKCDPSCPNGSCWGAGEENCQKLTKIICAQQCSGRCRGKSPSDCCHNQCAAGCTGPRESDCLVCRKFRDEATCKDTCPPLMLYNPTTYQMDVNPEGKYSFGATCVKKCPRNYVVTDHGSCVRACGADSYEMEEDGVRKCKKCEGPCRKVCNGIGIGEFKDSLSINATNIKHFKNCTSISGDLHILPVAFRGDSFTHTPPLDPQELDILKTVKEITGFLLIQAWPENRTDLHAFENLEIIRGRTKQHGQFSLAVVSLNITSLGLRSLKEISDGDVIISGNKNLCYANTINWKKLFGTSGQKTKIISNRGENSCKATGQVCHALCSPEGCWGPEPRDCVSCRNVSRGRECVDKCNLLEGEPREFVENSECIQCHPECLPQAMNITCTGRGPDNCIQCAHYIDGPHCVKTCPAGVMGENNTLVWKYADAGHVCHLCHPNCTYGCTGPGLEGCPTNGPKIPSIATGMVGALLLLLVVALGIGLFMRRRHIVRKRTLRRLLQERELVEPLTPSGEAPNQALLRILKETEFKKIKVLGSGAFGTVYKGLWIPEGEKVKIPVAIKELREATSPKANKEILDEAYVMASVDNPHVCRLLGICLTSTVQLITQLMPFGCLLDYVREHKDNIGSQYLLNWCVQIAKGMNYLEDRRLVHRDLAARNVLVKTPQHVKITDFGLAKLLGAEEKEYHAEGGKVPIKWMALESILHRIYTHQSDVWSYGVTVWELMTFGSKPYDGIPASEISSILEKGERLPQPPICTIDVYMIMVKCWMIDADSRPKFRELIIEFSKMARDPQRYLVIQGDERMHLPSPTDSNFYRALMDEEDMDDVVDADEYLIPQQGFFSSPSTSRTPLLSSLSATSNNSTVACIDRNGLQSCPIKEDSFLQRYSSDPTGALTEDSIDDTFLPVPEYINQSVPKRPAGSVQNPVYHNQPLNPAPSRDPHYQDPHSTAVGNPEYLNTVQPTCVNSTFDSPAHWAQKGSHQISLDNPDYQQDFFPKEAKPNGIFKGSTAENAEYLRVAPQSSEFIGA

Sequence of Thymidylate synthase (P04818 whole entry): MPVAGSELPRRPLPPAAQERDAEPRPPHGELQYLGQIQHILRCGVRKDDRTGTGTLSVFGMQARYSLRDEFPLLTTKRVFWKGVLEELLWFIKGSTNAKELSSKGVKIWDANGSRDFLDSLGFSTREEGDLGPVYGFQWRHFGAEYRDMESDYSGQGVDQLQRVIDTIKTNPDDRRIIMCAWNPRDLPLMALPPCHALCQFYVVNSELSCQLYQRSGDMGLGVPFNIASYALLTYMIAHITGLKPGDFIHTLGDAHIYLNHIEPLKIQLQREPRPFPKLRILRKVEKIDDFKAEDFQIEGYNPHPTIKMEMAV

Row | Structure (SMILES) | growth at 10 µM (SF-539) | Ki (Thymidylate synthase) | growth at 10 µM (A549) | growth at 10 µM (NCI-H23) | growth at 10 µM (NCI-H322M) | growth at 10 µM (MCF7) | growth at 10 µM [1] | growth at 10 µM (RXF 393) | growth at 10 µM (SR) | growth at 10 µM (786-0) | growth at 10 µM (COLO 205) | growth at 10 µM (PC-3) | growth at 10 µM (OVCAR-3) | growth at 10 µM (HOP-62) | growth at 10 µM (MDA-MB-468) | growth at 10 µM (SK-OV-3) | growth at 10 µM (SK-MEL-5) | growth at 10 µM (NCI-H460) | growth at 10 µM (MOLT-4) | growth at 10 µM (SN12C) | other results
1 | Cc1ccc(-c2csc(=N)n2CC(=O)N2CCN(C)CC2)cc1 | 101% | 19.3 µM | 86.8% | 93.3% | 104% | 93.2% | 93.1% | 93.1% | 86.5% | 101% | 106% | 68.4% | 108% | 99.5% | 98.6% | 111% | 87.2% | 102% | 76.3% | 93.2% | growth at 10 µM (CCRF-CEM): 87.1%; growth at 10 µM (ACHN): 81.2%; growth at 10 µM [2]: 103%; growth at 10 µM (UO-31): 83.1%; growth at 10 µM (SNB-75): 73.5%; growth at 10 µM (A498): 80.2%; growth at 10 µM (Malme-3M): 128%; growth at 10 µM (IGROV-1): 111%; Ki [3]: 27.4 µM
2 | Cc1ccc(-c2csc(=N)n2CC(=O)N2CCN(c3ccccc3)CC2)cc1 | 100% | 5.6 µM | 97.7% | 101% | 99.7% | 81.4% | 92.6% | 97.3% | 98.8% | 101% | 109% | 82.1% | 95.4% | 111% | 97.6% | 89.2% | 88.2% | 105% | 94.5% | 85.2% | growth at 10 µM (CCRF-CEM): 103%; growth at 10 µM (ACHN): 81.2%; growth at 10 µM [2]: 104%; growth at 10 µM (UO-31): 78.8%; growth at 10 µM (SNB-75): 95.8%; growth at 10 µM (A498): 92.6%; growth at 10 µM (Malme-3M): 118%; growth at 10 µM (IGROV-1): 93.2%; Ki [3]: 2.97 µM
3 | N=c1scc(-c2ccccc2)n1CC(=O)N1CCN(c2ccccc2)CC1 | 97.2% | 1.36 µM | 90.3% | 91.7% | 92.6% | 95.3% | 86.5% | 107% | 89.9% | 104% | 102% | 72.3% | 109% | 96.6% | 107% | 94.5% | 94.8% | 96.4% | 99.6% | 101% | growth at 10 µM (CCRF-CEM): 95.8%; growth at 10 µM (ACHN): 83.4%; growth at 10 µM [2]: 100%; growth at 10 µM (UO-31): 58%; growth at 10 µM (SNB-75): 74.6%; growth at 10 µM (A498): 87.2%; growth at 10 µM (Malme-3M): 94.2%; growth at 10 µM (IGROV-1): 98.9%; Ki [3]: 4.68 µM
4 | CN1CCN(C(=O)Cn2c(-c3ccccc3)csc2=N)CC1 | 98.7% | 1.14 µM | 92% | 90% | 90.2% | 81.4% | 92.6% | 97.3% | 74.1% | 101% | 103% | 82.1% | 95.4% | 88.9% | 97.6% | 89.2% | 88.2% | 99.1% | 95.2% | 85.2% | growth at 10 µM (CCRF-CEM): 97.6%; growth at 10 µM (ACHN): 81.2%; growth at 10 µM [2]: 101%; growth at 10 µM (UO-31): 78.8%; growth at 10 µM (SNB-75): 56.5%; growth at 10 µM (A498): 92.6%; growth at 10 µM (Malme-3M): 89.1%; growth at 10 µM (IGROV-1): 93.2%; Ki [3]: 41.6 µM
